≈ marks a conversion by molar mass, not a printed value.
Legend:
MCF7 [1] = assay: Dose required for reduction in cell growth of human breast cancer MCF-7 cell line; type: functional; conditions: read-out: ED50 (the source's name)
Method in brief: (§1)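 Freshly trypsinized cells in RPMI-1640 (25 mM HEPES, 0.25% sodium bicarbonate, 10% FBS, 100 μg/mL kanamycin) were seeded at 1500-7500 cells/well and dosed from DMSO-diluted stock. After 3 days they were fixed with cold 50% TCA, stained with 0.4% SRB, and read at 562 nm after dye solubilization. ED50 (50% growth reduction) is the mean of ≥3 independent determinations.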

MDA-MB-231 [2] = assay: Dose required for reduction in cell growth of human breast cancer MDA-MB-231 cell line; type: functional; conditions: read-out: ED50 (the source's name); method in brief: as §1
A-431 [3] = assay: Effective dose for reduction in cell growth of human skin cancer A431 cell line; conditions: A-431, read-out: ED50
SW-620 [4] = assay: Dose required for reduction in cell growth of human colon cancer SW620 cell line; type: functional; conditions: read-out: ED50 (the source's name)
MDA-MB-231 [5] = assay: cells; type: functional; conditions: Homo sapiens, MDA-MB-231, read-out: ED50
LNCaP [6] = assay: Dose required for reduction in cell growth of human AR-dependent prostate cancer LN-CaP cell line; type: functional; conditions: read-out: ED50 (the source's name)
PC-3 = assay: Dose required for reduction in cell growth of human prostate cancer PC-3 cell line; type: functional; conditions: read-out: ED50 (the source's name)
MCF7 [7] = assay: Dose required for reduction in cell growth of estrogen positive human breast cancer MCF-7 cell line (ER+); type: functional; conditions: read-out: ED50 (the source's name)
SK-BR-3 = assay: Dose required for reduction in cell growth of estrogen negative human breast cancer SK-BR-3 cell line(ER-); type: functional; conditions: read-out: ED50 (the source's name)
cells = type: functional; conditions: Homo sapiens; read-out: ED50 (the source's name)
ZR-75-1 = assay: Dose required for reduction in cell growth of estrogen positive human breast cancer ZR-75-1 cell line (ER+); type: functional; conditions: read-out: ED50 (the source's name)
KB [8] = assay: Dose required for reduction in cell growth of vincristine-resistant human nasopharyngeal carcinoma KB cell line; type: functional; conditions: read-out: ED50 (the source's name)
KB [9] = assay: Dose required for reduction in cell growth of human nasopharyngeal carcinoma KB cell line; type: functional; conditions: read-out: ED50 (the source's name)
MDA-MB-231 [10] = assay: Percent inhibition of cell growth in human breast cancer MDA-MB-231 cell line; type: functional
KB [11] = assay: Percent inhibition of cell growth in vincristine-resistant human nasopharyngeal carcinoma KB cell line; type: functional
A549 [12] = assay: Percent inhibition of cell growth in human lung cancer A549 cell line; type: functional
A-431 [13] = assay: Percent inhibition of human skin cancer A431 cell proliferation; type: functional
SW-620 [14] = assay: Percent inhibition of cell growth in human colon cancer SW620 cell line; type: functional
MCF7 [15] = assay: Percent inhibition of cell growth in human breast cancer MCF-7 cell line; type: functional
KB [16] = assay: Percent inhibition of cell growth in human nasopharyngeal carcinoma KB cell line; type: functional
A-431 [17] = assay: Effective concentration required for 50% reduction in cell growth of human skin cancer A431 cell line; type: functional; conditions: read-out: ED50 (the source's name); method in brief: as §1
A549 [18] = assay: Dose required for reduction in human lung cancer A549 cell proliferation; type: functional; conditions: read-out: ED50 (the source's name); method in brief: as §1
LNCaP [19] = assay: Percent inhibition of cell growth in human AR-dependent prostate cancer LN-CaP cell line; value ranges from 28-36; type: functional

## C[C@H]1COC2=C1C(=O)C(=O)c1c2ccc2c1CCCC2(C)C [CRYPTOTANSHINONE]
MCF7 [1]
  EC50: 0.41 µg/mL (≈ 1.38 µM)
MDA-MB-231 [2]
  EC50: 0.16 µg/mL (≈ 0.54 µM)

## Cc1coc2c1C(=O)C(=O)c1c-2ccc2c1CCCC2(C)C [TANSHINONE IIA]
MCF7 [1]
  EC50: 0.38 µg/mL (≈ 1.29 µM)
MDA-MB-231 [2]
  EC50: 0.7 µg/mL (≈ 2.38 µM)

## CC/C(=C(\c1ccccc1)c1ccc(OCCN(C)C)cc1)c1ccccc1.O=C(O)CC(O)(CC(=O)O)C(=O)O [TAMOXIFEN CITRATE]
A-431 [3]
  EC50: 7 µg/mL
SW-620 [4]
  EC50: 4 µg/mL
MDA-MB-231 [5]
  EC50: > 8 µg/mL
LNCaP [6]
  EC50: 6 µg/mL
PC-3
  EC50: 10 µg/mL
MCF7 [7]
  EC50: 5 µg/mL
SK-BR-3
  EC50: 5 µg/mL
cells
  EC50: 9 µg/mL
ZR-75-1
  EC50: 5 µg/mL
KB [8]
  EC50: 9 µg/mL
KB [9]
  EC50: 9 µg/mL

## Cc1coc2c1C(=O)C(=O)c1c-2ccc2c(C)cccc12 [TANSHINONE I]
MCF7 [1]
  EC50: 0.82 µg/mL (≈ 2.97 µM)
MDA-MB-231 [2]
  EC50: 0.75 µg/mL (≈ 2.71 µM)

## Cc1cccc2c1ccc1c3occ(C)c3c(=O)oc21
MDA-MB-231 [10]
  Inhibition: 17%
KB [11]
  Inhibition: 9%
A549 [12]
  Inhibition: 10%
A-431 [13]
  Inhibition: 35%
SW-620 [14]
  Inhibition: 22%
MCF7 [15]
  Inhibition: 57%
KB [16]
  Inhibition: 18%
A-431 [17]
  EC50: > 10 µg/mL
A549 [18]
  EC50: > 20 µg/mL
SW-620 [4]
  EC50: > 10 µg/mL
MCF7 [1]
  EC50: < 2.5 µg/mL
MDA-MB-231 [5]
  EC50: > 10 µg/mL
LNCaP [6]
  EC50: > 10 µg/mL
PC-3
  EC50: 10 µg/mL (≈ 37.8 µM)
MDA-MB-231 [2]
  EC50: > 20 µg/mL
MCF7 [7]
  EC50: 0.6 µg/mL (≈ 2.27 µM)
SK-BR-3
  EC50: 0.2 µg/mL (≈ 0.757 µM)
cells
  EC50: 16 µg/mL (≈ 60.5 µM)
ZR-75-1
  EC50: 0.3 µg/mL (≈ 1.14 µM)
KB [8]
  EC50: > 10 µg/mL
KB [9]
  EC50: > 10 µg/mL
LNCaP [19]
  Inhibition: 36%

Reference: ChEMBL document CHEMBL1138839, “Antitumor Agents. 239. Isolation, structure elucidation, total synthesis, and anti-breast cancer activity of neo-tanshinlactone from Salvia miltiorrhiza” (2004)
